For 26 compounds, Activity and MIC results are on record in ChEMBL document CHEMBL1139764, “Design, synthesis, and structure-activity relationship studies of new phenolic DNA gyrase inhibitors” (2007).

Converted amounts (≈) assume the structure as drawn.

One test relates to Escherichia coli. Description: Inhibition of Escherichia coli D110 DNA gyrase after 30 mins by supercoiling assay.
Test [1] deals with Staphylococcus aureus. Description: Antibacterial activity against Staphylococcus aureus Smith by twofold agar dilution method. It counts as functional. The procedure, abridged: (§1)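 MIC read as lowest inhibitory level in twofold serial dilutions in Müller–Hinton agar; each spot inoculated with 10^4 CFU.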
The subject of test [2] is Staphylococcus aureus. Description: Antibacterial activity against novobiocin R144I-resistant Staphylococcus aureus ATCC 25923 by agar dilution method. It counts as functional. In a few lines:
as §1

A further test relates to Streptococcus pyogenes. Description: Antibacterial activity against Streptococcus pyogenes beta-15 by agar dilution method. The test is classed as functional. In a few lines: (§2)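 Twofold serial dilutions in Müller–Hinton agar with an inoculum of 10^4 CFU per spot. The read-out is the minimal inhibitory concentration (MIC).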
Test [3] concerns Staphylococcus aureus. Description: Antibacterial activity against Staphylococcus aureus ATCC 25923 by twofold agar dilution method. The test is classed as functional. In a few lines: as §1
In test [4] the test system is Staphylococcus aureus. Description: Antibacterial activity against erythromycin, methicillin and trimethoprim-resistant Staphylococcus aureus Smith 744 by twofold agar dilution method. The test is classed as functional. In a few lines:
as §1

Test [5] concerns Staphylococcus aureus. Description: Antibacterial activity against methicillin and quinolones-resistant Staphylococcus aureus Smith QR54 by twofold agar dilution method. The test is classed as functional. The procedure, abridged: as §1
In test [6] the test system is Staphylococcus epidermidis. Description: Antibacterial activity against Staphylococcus epidermidis ATCC 14990 by twofold agar dilution method. It counts as functional. The procedure, abridged:
as §2

The test system of a further test is Enterococcus faecium. Description: Antibacterial activity against ampicillin, trimethoprim and vancomycin-resistant Enterococcus faecium vanA E23-8 by twofold agar dilution method. The test is classed as functional. In a few lines:
as §1

Turning to `COc1cc(O)c2c(c1C)C(=O)N(c1ccc(Cl)c(Cl)c1)C2`, the Activity with Escherichia coli was found to be 4 µg/mL.
For the compound `COc1ccc(N2C(=O)c3c(C)c(OC)cc(O)c3C2C(Cl)C(C)=O)cc1` (stereo not drawn), in the test on Escherichia coli, the Activity stood at 63 µg/mL.
The compound `COc1cc(O)c2c(c1C)C(=O)N(c1ccc3ncccc3c1)C2` registered an Activity in the test on Escherichia coli of 1 µg/mL.
In the test with Escherichia coli, `COc1cc(O)c2c(c1C)C(=O)N(c1cccc(CC(=O)O)c1)C2` returned an Activity of 2 µg/mL.
The compound `COc1ccc(N2C(=O)c3c(C)c(OC)cc(O)c3C2OC)cc1` (stereo not drawn) gave an Activity with Escherichia coli of 16 µg/mL.
Compound `COc1ccc(N2C(=O)c3c(C)c(OC)cc(O)c3C2c2ccco2)cc1` (stereo not drawn) returned an Activity in the test on Escherichia coli greater than 63 µg/mL.
Same read-out and setting: for `COc1ccc(N2C(=O)c3c(C)c(OC)cc(O)c3C2Sc2ncccn2)cc1` (stereo not drawn) the value was 4 µg/mL.
Consider `COc1cc(O)c2c(c1C)C(=O)N1c3c(C)cccc3COC21` (stereo not drawn), for which the MIC against Staphylococcus aureus [1] is 32 µg/mL (≈ 103 µM); against Staphylococcus aureus [2], 16 µg/mL (≈ 51.4 µM); in the test on Streptococcus pyogenes, greater than 32 µg/mL; against Staphylococcus aureus [3], 32 µg/mL (≈ 103 µM); with Staphylococcus aureus [4], greater than 32 µg/mL; in the test on Staphylococcus aureus [5], 16 µg/mL (≈ 51.4 µM). In addition, the MIC in test [6] is 2 µg/mL (≈ 6.42 µM); against Enterococcus faecium, greater than 32 µg/mL. In addition, the Activity with Escherichia coli amounted to 0.5 µg/mL.
For the compound `Oc1ccc(Cl)cc1CNc1cccc(Cl)c1`, in the test on Escherichia coli, the Activity came out at 8 µg/mL.
Same read-out and setting: for `COC(=O)c1c(C)c(OC)cc(O)c1CNc1ccc(Cl)c(Cl)c1` the value was 2 µg/mL; for `COc1ccc(N2C(=O)c3c(C)c(OC)cc(O)c3C2c2ccc(C)o2)cc1` (stereo not drawn), greater than 63 µg/mL; for `Oc1ccc(Cl)cc1CNc1cc(Cl)cc(Cl)c1`, 4 µg/mL.
Still for that read-out and setting: for `COc1ccc(N2C(=O)c3c(C)c(OC)cc(O)c3C2CC(C)=O)cc1` (stereo not drawn) the value was greater than 63 µg/mL.
Compound `COc1cc(O)c2c(c1C)C(=O)N(c1ccc(S(N)(=O)=O)cc1)C2` registered an Activity in the test on Escherichia coli of 1 µg/mL.
In the case of `COc1cc(O)c2c(c1C)C(=O)N(c1cccc(C(=O)O)c1)C2`, the Activity in the test with Escherichia coli is 8 µg/mL.
`COc1ccc(N2C(=O)c3c(C)c(OC)cc(O)c3C2CC=O)cc1` (stereo not drawn): in the test with Escherichia coli, the Activity was 31 µg/mL.
Regarding `COc1cc(O)c2c(c1C)C(=O)N1c3ccc(C)cc3COC21` (stereo not drawn), the MIC in the test with Staphylococcus aureus [1] is 16 µg/mL (≈ 51.4 µM); in the test with Staphylococcus aureus [2], 16 µg/mL (≈ 51.4 µM); with Streptococcus pyogenes it was greater than 32 µg/mL; against Staphylococcus aureus [3], 32 µg/mL (≈ 103 µM); against Staphylococcus aureus [4], 32 µg/mL (≈ 103 µM); in the test on Staphylococcus aureus [5], 16 µg/mL (≈ 51.4 µM). Further, the figures for the MIC (in [6]; with Enterococcus faecium) were 2 µg/mL (≈ 6.42 µM) and greater than 32 µg/mL, respectively. In the test on Escherichia coli, this compound had an Activity of 0.25 µg/mL.
Turning to `COc1ccc(N2Cc3c(O)cc(OC)c(C)c3C2=O)cc1`, the Activity in the test with Escherichia coli came out at 8 µg/mL.
Same read-out and setting: for `COC(=O)c1c(C)c(OC)cc(O)c1CNc1ccc2ncccc2c1` the value was 8 µg/mL.
As to `CO[C@@H]1[C@@H](OC(N)=O)[C@@H](O)[C@H](Oc2ccc3c(O)c(NC(=O)c4ccc(O)c(CC=C(C)C)c4)c(=O)oc3c2C)OC1(C)C` [NOVOBIOCIN], the MIC against Staphylococcus aureus [1] was found to be 0.25 µg/mL (≈ 0.408 µM); against Staphylococcus aureus [2], 8 µg/mL (≈ 13.1 µM); with Streptococcus pyogenes, 2 µg/mL (≈ 3.26 µM); against Staphylococcus aureus [3] it was 0.25 µg/mL (≈ 0.408 µM); with Staphylococcus aureus [4] it was 0.25 µg/mL (≈ 0.408 µM); with Staphylococcus aureus [5], 0.12 µg/mL (≈ 0.196 µM). Moreover, the MIC in [6] came out at 0.12 µg/mL (≈ 0.196 µM); in the test on Enterococcus faecium, 8 µg/mL (≈ 13.1 µM). This compound also showed an Activity in the test with Escherichia coli of 0.25 µg/mL.
The compound `COc1ccc(N2C(=O)c3c(C)c(OC)cc(O)c3C2c2ccc(CC#N)s2)cc1` (stereo not drawn) returned an Activity with Escherichia coli of 36 µg/mL.
For `COc1ccc2c(c1)CC[C@@H]1c3c(O)cc(OC)c(C)c3C(=O)N21`, the MIC in the test on Staphylococcus aureus [1] was 16 µg/mL (≈ 49.2 µM); with Staphylococcus aureus [2], 8 µg/mL (≈ 24.6 µM); in the test on Streptococcus pyogenes, greater than 32 µg/mL; with Staphylococcus aureus [3], 32 µg/mL (≈ 98.4 µM); with Staphylococcus aureus [4], greater than 32 µg/mL; against Staphylococcus aureus [5], 16 µg/mL (≈ 49.2 µM). For the same compound, the MIC in [6] is less than 2 µg/mL; with Enterococcus faecium, greater than 32 µg/mL. Moreover, the Activity with Escherichia coli amounted to 0.5 µg/mL.
As for `COc1cc(O)c2c(c1C)C(=O)N1c3ccc(Cl)cc3CC[C@H]21`, the minimal inhibitory concentration (MIC) against Staphylococcus aureus [1] is greater than 32 µg/mL; in the test with Staphylococcus aureus [2], 16 µg/mL (≈ 48.5 µM); with Streptococcus pyogenes, greater than 32 µg/mL; with Staphylococcus aureus [3], greater than 32 µg/mL; with Staphylococcus aureus [5], 32 µg/mL (≈ 97 µM); in test [6] it was 32 µg/mL (≈ 97 µM). The MIC with Enterococcus faecium is greater than 32 µg/mL. The compound also gave an Activity in the test with Escherichia coli of 0.25 µg/mL.
Take `COc1cc(O)c2c(c1C)C(=O)N1c3ccccc3COC21` (stereo not drawn): the MIC (in the test with Staphylococcus aureus [1]; against Streptococcus pyogenes; in the test with Staphylococcus aureus [3]; in test [6]; against Enterococcus faecium) was greater than 32 µg/mL each time. For the same compound, the Activity with Escherichia coli turned out to be 0.5 µg/mL.
In the case of `COc1cc(O)c2c(c1C)C(=O)N1c3cc4c(cc3C(=O)CC21)OCO4` (stereo not drawn), the MIC in the test with Staphylococcus aureus [1] is greater than 32 µg/mL; against Streptococcus pyogenes, greater than 32 µg/mL; in the test with Staphylococcus aureus [3] it was greater than 32 µg/mL; in test [6], 32 µg/mL (≈ 90.6 µM); against Enterococcus faecium, greater than 32 µg/mL. Moreover, the Activity in the test with Escherichia coli amounted to 1 µg/mL.
As for `COc1cc(O)c2c(c1Br)C(=O)N1c3ccccc3COC21` (stereo not drawn), the MIC in the test with Staphylococcus aureus [1] is 2 µg/mL (≈ 5.52 µM); in the test on Staphylococcus aureus [2], 2 µg/mL (≈ 5.52 µM); against Streptococcus pyogenes, 8 µg/mL (≈ 22.1 µM); in the test on Staphylococcus aureus [3] it was 2 µg/mL (≈ 5.52 µM); with Staphylococcus aureus [4], 4 µg/mL (≈ 11 µM); with Staphylococcus aureus [5], 2 µg/mL (≈ 5.52 µM). The MIC was greater than 2 µg/mL in test [6] and greater than 32 µg/mL with Enterococcus faecium. In the test with Escherichia coli, this compound yielded an Activity of 0.5 µg/mL.
